# In ChEMBL document CHEMBL2062371, “Synthesis of benzamide derivatives and their evaluation as antiprion agents” (Bioorg Med Chem, 2012):
# Activity calls are given as the source filed them.
# Experiments:
# ScN2a [1] = experiment: Antiprion activity in mouse ScN2a cells assessed as reduction in PrPSc level at 20 uM after 3 days by dot blot assay relative to control; assay type: cell-based; design: scale not given: the % may be the effect or the level left
# Summary of the method: (§1)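 Compound was added at a final 20.0 or 2.0 µM, then incubated 3 days (ScN2a at 37 °C, SMB at 35 °C). Lysates were dot-blotted to PVDF, treated with proteinase K (25 µg/ml, 90 min, 37 °C) and denatured with guanidinium thiocyanate. PrPres was probed with rabbit 1023 antiserum and detected by ECL. Signal is relative to untreated control (100%), from three independent experiments.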
# [2] = Antiprion activity in mouse ScN2a cells assessed as reduction in PrPSc level after 3 days by dot blot assay relative to control; assay type: cell-based; settings: 72 h
# SMB [3] = experiment: Antiprion activity in mouse SMB cells assessed as reduction in PrPSc level at 20 uM after 3 days by dot blot assay relative to control; assay type: cell-based; design: scale not given: the % may be the effect or the level left; summary of the method: as §1
# ScN2a [4] = experiment: Antiprion activity in mouse ScN2a cells assessed as reduction in PrPSc level at 2 uM after 3 days by dot blot assay relative to control; assay type: cell-based; design: scale not given: the % may be the effect or the level left; summary of the method: as §1
# [5] = Antiprion activity in mouse SMB cells assessed as reduction in PrPSc level after 3 days by dot blot assay relative to control; assay type: cell-based; settings: 72 h
# [6] = Inhibition of mouse recombinant alexa fluor 488-labeled PrPC expressed in Escherichia coli BL21(DE3) RIL assessed as inhibition of association with PrPSc measured for 10 secs by SIFT-based confocal microscopy
# Summary of the method: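 SIFT assay: Alexa-488-labelled mouse rPrP and Alexa-647-labelled L42 antibody (each about 2–6 nM) were mixed with diluted human PrPSc and compound in 20 mM potassium phosphate pH 6 with 0.1% Nonidet P40. Dilution series 0.1–100 µM. Read by dual-colour confocal FIDA as 2D intensity histograms, with cut-offs set from controls. EC50 is half-maximal inhibition of rPrP binding to PrPSc.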
# SMB [7] = experiment: Antiprion activity in mouse SMB cells assessed as reduction in PrPSc level at 2 uM after 3 days by dot blot assay relative to control; assay type: cell-based; design: scale not given: the % may be the effect or the level left; summary of the method: as §1
# ScN2a [8] = experiment: Antiprion activity in mouse ScN2a cells assessed as inhibition of PrPSc formation at 17 uM after 3 days by dot blot assay relative to control; assay type: cell-based
Structure (SMILES),Activity (ScN2a [1]),EC50 [2],Activity (SMB [3]),Activity (ScN2a [4]),EC50 [5],EC50 ([6]; read-out: EC50),Activity (SMB [7]),inhibition (ScN2a [8]),EC50 [6]
CCCCNC(=O)c1cc(NC(=O)CN2CCCCC2)ccc1Oc1ccc(OC)cc1,28%,3.56 µM,82%,49%,> 1000 µM,150 µM,83%,–,–
CCCCNC(=O)c1cc(NC(=O)CN2CCCC2)ccc1Oc1ccc(F)cc1,39%,4.7 µM,92%,45%,> 1000 µM,200 µM,57%,–,–
CCCCNC(=O)c1cc(NC(=O)CN2CCCC2)ccc1Oc1ccc(Cl)cc1,16%,1.7 µM,46%,25%,12.3 µM,55 µM,68%,–,–
CCCCNC(=O)c1cc(NC(=O)CN2CCCC2)ccc1OC12CC3CC(CC(C3)C1)C2,16%,2 µM,42%,34%,12.4 µM,80 µM,77%,–,–
CCCCNC(=O)c1cc(NC(=O)CN2CCCC2)ccc1Oc1ccccc1,41%,5.52 µM,82%,48%,> 1000 µM,200 µM,92%,–,–
CCCCNC(=O)c1cc(NC(=O)CN2CCCCC2)ccc1Oc1ccc(OCCCC)cc1,21%,3.73 µM,52%,61%,24.3 µM,50 µM,76%,–,–
CCCCNC(=O)c1cc(NC(=O)CN2CCCC2)ccc1Oc1ccc(C(C)C)cc1,20%,2.08 µM,48%,32%,16.3 µM,18 µM,73%,–,–
CCCCNC(=O)c1cc(NC(=O)CN2CCCC2)ccc1Oc1ccc(OCCCC)cc1,19%,2.98 µM,58%,52%,53.6 µM,30 µM,82%,–,–
CCCCNC(=O)c1cc(NC(=O)CN2CCCCC2)ccc1Oc1ccc(C(F)(F)F)cc1,17%,2.08 µM,53%,35%,30 µM,70 µM,80%,–,–
CCCCCCCC/C=C\CCCCCCCOCC(C[N+](C)(C)CCNC(=O)C(CCCNCCCN)NCCCN)OCCCCCCC/C=C\CCCCCCCC (stereo not drawn),–,–,–,–,–,–,–,Active,–
CCCCNC(=O)c1cc(NC(=O)CN2CCCCC2)ccc1Oc1ccc(C(C)C)cc1,13%,2.22 µM,46%,43%,13.8 µM,15 µM,72%,–,–
CCCCNC(=O)c1cc(NC(=O)CN2CCCCC2)ccc1Oc1ccc(Cl)cc1,21%,2.25 µM,49%,35%,15 µM,20 µM,68%,–,–
CCCCNC(=O)c1cc(NC(=O)CN2CCCCC2)ccc1OC1CCCCC1,22%,2.39 µM,65%,37%,108 µM,80 µM,76%,–,–
CCCCNC(=O)c1cc(NC(=O)CN2CCCCC2)ccc1OC12CC3CC(CC(C3)C1)C2,12%,1.65 µM,36%,27%,5.22 µM,50 µM,54%,–,–
CCCCNC(=O)c1cc(NC(=O)CN2CCCC2)ccc1Oc1ccc(C(F)(F)F)cc1,12%,1.61 µM,41%,26%,5.81 µM,40 µM,50%,–,–
CCCCNC(=O)c1cc(NC(=O)CN2CCCCC2)ccc1Oc1ccccc1C(F)(F)F,12%,2.04 µM,55%,39%,30.6 µM,70 µM,75%,–,–
CCCCNC(=O)c1cc(NC(=O)CN2CCCC2)ccc1Oc1ccc(OC)cc1,31%,2.92 µM,75%,36%,866 µM,198 µM,74%,–,–
CCCCNC(=O)c1cc(NC(=O)CN2CCCCC2)ccc1OC(C)C,29%,6.86 µM,72%,78%,161 µM,–,58%,–,Not Active
CCCCNC(=O)c1cc(NC(=O)CN2CCCC2)ccc1OC(C)C,24%,2.76 µM,48%,42%,10.8 µM,–,59%,–,Not Active
C#CCOc1ccc(NC(=O)CN2CCCC2)cc1C(=O)NCCCC,32%,3.52 µM,65%,43%,99.2 µM,–,74%,–,Not Active
CCCCNC(=O)c1cc(NC(=O)CN2CCCCC2)ccc1Oc1ccc(F)cc1,32%,2.93 µM,81%,35%,> 1000 µM,70 µM,61%,–,–
CCCCNC(=O)c1cc(NC(=O)CN2CCCC2)ccc1OC1CCCCC1,32%,3.14 µM,38%,38%,7.81 µM,200 µM,67%,–,–
CCCCNC(=O)c1cc(NC(=O)CN2CCCCC2)ccc1Oc1ccc(C)cc1,26%,2.57 µM,86%,36%,> 1000 µM,40 µM,86%,–,–
C#CCOc1ccc(NC(=O)CN2CCCCC2)cc1C(=O)NCCCC,37%,9.28 µM,66%,76%,97.2 µM,–,70%,–,Not Active
CCCCNC(=O)c1cc(NC(=O)CN2CCCC2)ccc1Oc1ccccc1C(F)(F)F,15%,1.42 µM,54%,16%,16.5 µM,25 µM,61%,–,–
CCCCNC(=O)c1cc(NC(=O)CN2CCCCC2)ccc1Oc1ccccc1,30%,3.86 µM,75%,50%,501 µM,200 µM,65%,–,–
CCCCNC(=O)c1cc(NC(=O)CN2CCCC2)ccc1Oc1ccc(C)cc1,13%,1.83 µM,55%,32%,18.9 µM,70 µM,61%,–,–
